In ChEMBL document CHEMBL2057099, “Synthesis of rocaglamide hydroxamates and related compounds as eukaryotic translation inhibitors: synthetic and biological studies” (J Med Chem, 2012):
Activity calls are given as the source filed them. No cut-off for these calls is given here.

Tests used:
[1] = molecular target: Eukaryotic initiation factor 4A-I (Oryctolagus cuniculus) (UniProt P29562); assay: Inhibition of eIF4A1-mediated FF/HCV/Ren cap-dependent mRNA translation in rabbit reticulocyte lysate by reporter gene assay
Chain of Eukaryotic initiation factor 4A-I (Oryctolagus cuniculus) (P29562 whole entry): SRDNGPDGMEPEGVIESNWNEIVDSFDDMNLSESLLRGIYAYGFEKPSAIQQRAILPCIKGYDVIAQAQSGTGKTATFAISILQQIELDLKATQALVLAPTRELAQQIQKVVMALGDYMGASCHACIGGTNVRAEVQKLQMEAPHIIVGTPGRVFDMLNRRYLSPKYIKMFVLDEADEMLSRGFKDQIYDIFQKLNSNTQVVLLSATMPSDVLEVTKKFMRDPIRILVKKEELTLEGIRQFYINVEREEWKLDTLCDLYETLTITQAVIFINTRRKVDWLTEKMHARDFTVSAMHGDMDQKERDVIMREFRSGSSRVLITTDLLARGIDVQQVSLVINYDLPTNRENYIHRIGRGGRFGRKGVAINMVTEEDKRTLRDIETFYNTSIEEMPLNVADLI

[2] = molecular target: T1, Eukaryotic initiation factor 4A-I (Homo sapiens, UniProt P60842); assay: Inhibition of eIF4A1-mediated protein synthesis in human HeLA cells assessed as inhibition of [35S]Met incorporation by scintillation counting; assay type: cell-based
T1 sequence (P60842 whole entry): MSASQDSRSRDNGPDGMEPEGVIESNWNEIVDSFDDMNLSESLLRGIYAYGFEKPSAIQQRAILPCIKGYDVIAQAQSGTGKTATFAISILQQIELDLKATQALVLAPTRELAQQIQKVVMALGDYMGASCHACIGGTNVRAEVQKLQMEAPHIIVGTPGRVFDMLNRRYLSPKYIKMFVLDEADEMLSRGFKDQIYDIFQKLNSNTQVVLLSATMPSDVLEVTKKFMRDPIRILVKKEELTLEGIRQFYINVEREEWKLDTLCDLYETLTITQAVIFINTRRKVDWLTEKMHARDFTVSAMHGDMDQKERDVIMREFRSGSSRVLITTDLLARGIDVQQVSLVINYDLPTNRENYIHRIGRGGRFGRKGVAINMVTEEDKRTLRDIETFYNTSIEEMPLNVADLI
Outline: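 HeLa cells treated with compound or DMSO vehicle. Protein synthesis measured as 35S-Met incorporation, normalised to total protein content and expressed relative to the DMSO control. Values are the average of duplicates with the error of the mean.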

[3] = molecular target: T1, Eukaryotic initiation factor 4A-I; assay: Inhibition of recombinant eIF4A1 assessed as eIF4A1/[32P]mRNA complex formation at 1 to 10 uM after 10 mins by scintillation counting in presence of hippuristanol
[4] = Metabolic stability in human liver microsomes assessed as compound remaining after 1 hr; assay type: ADME, Microsome; details: read-out: Stability
Outline: (§1)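 Incubation with human or murine liver microsomes, read as percent compound remaining after 1 h.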

[5] = molecular target: T1, Eukaryotic initiation factor 4A-I; assay: Inhibition of eIF4A1-mediated protein synthesis in human BJAB cells assessed as inhibition of [35S]Met incorporation after 1 hr by scintillation counting; assay type: cell-based
Outline: (§2)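 BJAB lymphoma cells exposed to compound for 1 h or 72 h. Protein synthesis measured as 35S-Met incorporation, normalised to total protein content and expressed relative to DMSO vehicle. Duplicates.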

[6] = Solubility of the compound at pH 7.4; assay type: physicochemical; details: buffer
Outline: (§3)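 Solubility measured at pH 5.0, 6.2 and 7.4.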

[7] = Permeability of the compound by PAMPA assay at pH 6.2; assay type: ADME
[8] = Solubility of the compound at pH 5; assay type: physicochemical; details: buffer; outline: as §3
BJAB = assay: Cytotoxicity against human BJAB cells after 72 hrs by PI-staining based flow cytometric analysis; assay type: functional, cell-based
Outline: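 BJAB cells exposed 72 h to a concentration series. Viability by propidium iodide staining and flow cytometry, plotted relative to vehicle (DMSO). Mean of three experiments.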

[9] = Plasma protein binding in human after 4 hrs; assay type: ADME, cell-free; details: read-out: PPB (converted)
Outline: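 Human plasma protein binding measured after 4 h exposure.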

[10] = molecular target: T1, Eukaryotic initiation factor 4A-I; assay: Inhibition of recombinant eIF4A1 assessed as depletion of eIF4A1/2 from eIF4F complex at 1 to 10 uM after 1 hr by Western blot analysis
Outline: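 eIF4F complex isolated by m7GTP affinity purification. Eluates resolved on 10% SDS-PAGE, then Western blot for eIF4E and eIF4AI/II.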

[11] = molecular target: T1, Eukaryotic initiation factor 4A-I; assay: Inhibition of recombinant eIF4A1 assessed as eIF4A1/[32P]mRNA complex formation after 10 mins by scintillation counting
Outline: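 Binding of eIF4AI to radiolabelled RNA. Mean of three experiments with standard error of the mean.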

[12] = Solubility of the compound at pH 6.2; assay type: physicochemical; details: buffer; outline: as §3
Mus musculus [13] = assay: Hematotoxicity in C57Bl/6 mouse assessed as effect on B220 pre-B/B cells at 0.2 mg/kg, ip administered for 5 days measured 2 hrs post last dose by FACS analysis; assay type: organism-based; design: dose 0.2 mg/kg, route intraperitoneal; details: in vivo
Mus musculus [14] = assay: Hematotoxicity in C57Bl/6 mouse assessed as effect on CD4 T cells at 0.2 mg/kg, ip administered for 5 days measured 2 hrs post last dose by FACS analysis; assay type: organism-based, T-cell; design: dose 0.2 mg/kg, route intraperitoneal; details: in vivo
Mus musculus [15] = assay: Hematotoxicity in C57Bl/6 mouse assessed as effect on […] T cells at 0.2 mg/kg, ip administered for 5 days measured 2 hrs post last dose by FACS analysis; assay type: organism-based, T-cell; design: dose 0.2 mg/kg, route intraperitoneal; details: in vivo
[16] = Metabolic stability in human plasma assessed as compound remaining after 3 hrs; assay type: ADME, cell-free; details: read-out: Stability
Outline: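 Stability in human plasma measured as percent compound remaining after 3 h.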

Mus musculus [17] = assay: Hematotoxicity in C57Bl/6 mouse assessed as effect on Ly-6G myeloid cells at 0.2 mg/kg, ip administered for 5 days measured 2 hrs post last dose by FACS analysis; assay type: organism-based; design: dose 0.2 mg/kg, route intraperitoneal; details: in vivo
[18] = molecular target: T1, Eukaryotic initiation factor 4A-I; assay: Inhibition of eIF4A1-mediated protein synthesis in human BJAB cells assessed as inhibition of [35S]Met incorporation after 72 hr by scintillation counting; assay type: cell-based; outline: as §2
lymphoma = assay: Potentiation of doxorubicin antitumor activity against mouse Eu-myc/myr-AKT lymphoma cells xenografted in C57Bl/6 mouse assessed as tumor-free survival at 0.2 mg/kg, ip administered daily for 5 days; assay type: functional, organism-based; design: dose 0.2 mg/kg
Outline: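 C57Bl/6 mice, 6-8 weeks old, received 10^6 Eμ-myc/(myr)Akt lymphoma cells intravenously. Dosing began when tumours were palpable: test agent 0.2 mg/kg i.p. daily for 5 d in PEG 400/5.2% Tween 80, with doxorubicin 10 mg/kg given once on day 2. n=5 per group. Read-out was tumour-free survival (Kaplan-Meier).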

[19] = Metabolic stability in mouse liver microsomes assessed as compound remaining after 1 hr; assay type: ADME, Microsome; details: read-out: Stability; outline: as §1
[20] = Permeability of the compound by PAMPA assay at pH 7.4; assay type: ADME
[21] = Permeability of the compound by PAMPA assay at pH 5; assay type: ADME

## COc1ccc(C23Oc4cc(OC)cc(OC)c4C2(O)C(O)C(C(=O)NOCC2CC2)C3c2ccccc2)cc1 (racemic)
[1]
  inhibition: Active

## CONC(=O)C1C(O)C2(O)c3c(OC)cc(OC)cc3OC2(c2ccc(OC)cc2)C1c1ccccc1 (racemic)
[1]
  inhibition: Active

## COc1ccc([C@@]23Oc4cc(OC)cc(OC)c4[C@]2(O)[C@H](O)[C@H](C(=O)c2ccc(CO)o2)[C@H]3c2ccccc2)cc1
[1]
  inhibition: Active

## CONC(=O)[C@@H]1[C@H](O)[C@]2(O)c3c(OC)cc(OC)cc3O[C@]2(c2ccc(OC)cc2)[C@H]1c1ccccc1
[1]
  inhibition: inactive

## COc1ccc(C23Oc4cc(OC)cc(OC)c4C2(O)C(O)C(C(=O)NOCCO)C3c2ccccc2)cc1 (racemic)
[1]
  inhibition: Active
[2]
  inhibition: Active

## COc1ccc(C23Oc4cc(OC)cc(OC)c4C2(O)C(O)C(C(=O)NOCCOCCOCCNC(C)=O)C3c2ccccc2)cc1 (racemic)
[1]
  inhibition: Active
[2]
  inhibition: Active

## CONC(=O)[C@H]1[C@@H](O)[C@@]2(O)c3c(OC)cc(OC)cc3O[C@@]2(c2ccc(OC)cc2)[C@@H]1c1ccccc1
[3]
  inhibition: inactive
[4]
  remaining at 1 h: > 95%
[5]
  IC50: 20 nM
[6]
  solubility: > 150 mg/mL
[7]
  permeability: permeable
[8]
  solubility: > 150 mg/mL
BJAB
  IC50: 1.5 nM
[9]
  fraction unbound at 4 h: 0.18
[10]
  inhibition: Active
[11]
  inhibition: Dose-dependent effect
[12]
  solubility: > 150 mg/mL
Mus musculus [13]
  Activity: Non-toxic
Mus musculus [14]
  Activity: Non-toxic
Mus musculus [15]
  Activity: Non-toxic
[16]
  remaining at 3 h: 100%
Mus musculus [17]
  Activity: Non-toxic
[18]
  IC50: 0.5 nM
[1]
  inhibition: Active
lymphoma
  Activity: Active
[19]
  remaining at 1 h: > 95%
[20]
  permeability: permeable
[21]
  permeability: permeable

## COC(=O)[C@H]1[C@@H](O)[C@@]2(O)c3c(OC)cc(O[C@@H]4O[C@@H]([C@H](O)CO)CO[C@H]4OC)cc3O[C@@]2(c2ccc(OC)cc2)[C@@H]1c1ccccc1
[3]
  inhibition: inactive
[5]
  inhibition: Active
BJAB
  inhibition: Active
[10]
  inhibition: Active
[11]
  inhibition: Dose-dependent effect
[18]
  inhibition: Active
lymphoma
  Activity: Active
